The source of these data is ChEMBL document CHEMBL1148736, “N-Acylthiadiazolines, a new class of liver X receptor agonists with selectivity for LXRbeta” (J Med Chem, 2007).

The term pEC50 denotes −log10 of the EC50, conventionally taken in molar units. A low value points to a large EC50. As usually defined, the AUC is concentration integrated over time. The low end stands for less exposure, the high end for more exposure. For orientation: bioavailability means the share of a dose that reaches the circulation, judged against a reference dose that is usually intravenous. As a reminder, the half-life is how long it takes for the measured level to halve. Higher therefore signals slow loss. As a reminder, the Cmax is the peak of the concentration-time curve.

Structures are written as SMILES. pEC50: −log10 of the molar value. Calls of active or inactive are those of the source. The rule behind the calls is not given here.

Series [1] concerns the target T1, Oxysterols receptor LXR-beta (Homo sapiens, UniProt P55055).
T1 sequence (P55055 whole entry): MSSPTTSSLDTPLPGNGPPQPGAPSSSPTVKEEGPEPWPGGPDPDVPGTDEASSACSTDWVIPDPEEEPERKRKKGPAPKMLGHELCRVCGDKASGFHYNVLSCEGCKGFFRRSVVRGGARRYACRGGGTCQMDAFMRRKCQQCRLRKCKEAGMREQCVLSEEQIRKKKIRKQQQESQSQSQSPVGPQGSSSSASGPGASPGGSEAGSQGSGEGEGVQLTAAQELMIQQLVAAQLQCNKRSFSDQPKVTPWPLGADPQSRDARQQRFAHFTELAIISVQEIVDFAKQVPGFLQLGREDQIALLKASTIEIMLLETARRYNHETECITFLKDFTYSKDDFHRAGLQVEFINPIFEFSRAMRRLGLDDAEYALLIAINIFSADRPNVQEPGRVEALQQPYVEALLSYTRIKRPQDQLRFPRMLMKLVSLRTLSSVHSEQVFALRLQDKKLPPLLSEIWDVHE
As to the kind of experiment: Activity at human LXRbeta by Gal4 transactivation assay. The gist of the method: (§1)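 GAL4 DBD fused to hLXRα or hLXRβ LBD in pcDNA3, co-transfected into HepG2 with luciferase reporter. Cells in DMEM with 10% lipoprotein-deficient FBS, 7.5 µM lovastatin, 100 µM mevalonic acid. Ligand added 24 h post-transfection as 11-point curves from 10 µM; luciferase read after 16 h. Run in quadruplicate. %E = max fold induction vs max fold induction of reference dual agonist in same experiment.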

Series [2] is described as follows: AUC in C57BL/6 mouse at 20 mg/kg, po. Format: ADME, organism-based. Set-up: dose 20 mg/kg, route oral. Conditions: plasma. Put shortly:
(§2)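 Mouse PK study, IV and PO; compound formulated at 2.5 mg/mL in PEG300/Tween 80 (4:1). IV dose 5 mpk (AUC, Cmax, clearance, Vss); oral dose 20 mpk (AUC, Cmax, bioavailability, t1/2).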

The next series relates to HepG2. The series can be described thus: Increase in FAS gene expression in HepG2 cells at 10 uM relative to GW-3965. Format: functional, Homo sapiens.
Series [3] addresses T2, Oxysterols receptor LXR-alpha (Homo sapiens) (UniProt Q13133).
T2 sequence (whole entry): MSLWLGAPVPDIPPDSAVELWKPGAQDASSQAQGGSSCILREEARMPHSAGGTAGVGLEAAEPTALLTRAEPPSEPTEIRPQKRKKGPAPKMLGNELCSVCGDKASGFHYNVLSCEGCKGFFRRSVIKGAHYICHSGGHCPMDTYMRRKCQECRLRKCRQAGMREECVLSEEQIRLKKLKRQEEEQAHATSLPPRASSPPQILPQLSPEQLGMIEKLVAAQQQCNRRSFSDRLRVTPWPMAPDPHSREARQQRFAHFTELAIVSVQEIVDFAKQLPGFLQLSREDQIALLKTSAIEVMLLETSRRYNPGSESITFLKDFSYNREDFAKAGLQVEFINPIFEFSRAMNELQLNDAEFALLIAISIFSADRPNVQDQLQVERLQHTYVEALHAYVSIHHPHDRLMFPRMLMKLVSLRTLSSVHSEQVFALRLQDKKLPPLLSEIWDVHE
The series can be described thus: Displacement of [3H]T-0901317 from GAL-linked human LXRalpha expressed in THP1 cells at 20 uM by SPA relative to GW-3965. Conditions: THP-1. Format: cell-based. The gist of the method:
(§3)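 Scintillation proximity displacement with His-tagged hLXRα or hLXRβ LBD (200 ng/well) and 30 nM [3H]T0901317. Beads 0.2 mg/well in phosphate buffer with EDTA, NaCl, DTT, CHAPS, 10% glycerol. 12-point curves from 20 µM; shaken 3 h at room temperature. No-competitor wells = 100% binding; nonspecific binding without protein. Efficacy = maximal displacement relative to reference dual agonist.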
(In general: In a radioligand displacement assay an active substance lowers the binding of a labelled ligand.)

The target of series [4] is Retinoid X receptor (Homo sapiens) (UniProt P28702+P48443+P19793). As to the kind of experiment: Activity at RXR by cell based assay.
Sequence of Retinoid X receptor (Homo sapiens) (P19793 whole entry, looked up): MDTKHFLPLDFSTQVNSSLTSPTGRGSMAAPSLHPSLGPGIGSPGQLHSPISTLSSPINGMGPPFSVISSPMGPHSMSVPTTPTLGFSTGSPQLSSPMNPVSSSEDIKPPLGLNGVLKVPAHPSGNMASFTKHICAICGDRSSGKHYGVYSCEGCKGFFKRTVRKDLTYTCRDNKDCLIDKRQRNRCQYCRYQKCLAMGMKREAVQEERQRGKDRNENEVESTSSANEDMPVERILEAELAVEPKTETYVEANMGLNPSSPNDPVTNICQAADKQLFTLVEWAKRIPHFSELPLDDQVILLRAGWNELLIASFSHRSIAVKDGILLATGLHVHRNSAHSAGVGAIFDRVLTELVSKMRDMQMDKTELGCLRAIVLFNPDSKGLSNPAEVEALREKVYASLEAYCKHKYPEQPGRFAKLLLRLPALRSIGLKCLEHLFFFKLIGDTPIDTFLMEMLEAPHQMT
Sequence of Retinoid X receptor (Homo sapiens) (P28702 whole entry, looked up): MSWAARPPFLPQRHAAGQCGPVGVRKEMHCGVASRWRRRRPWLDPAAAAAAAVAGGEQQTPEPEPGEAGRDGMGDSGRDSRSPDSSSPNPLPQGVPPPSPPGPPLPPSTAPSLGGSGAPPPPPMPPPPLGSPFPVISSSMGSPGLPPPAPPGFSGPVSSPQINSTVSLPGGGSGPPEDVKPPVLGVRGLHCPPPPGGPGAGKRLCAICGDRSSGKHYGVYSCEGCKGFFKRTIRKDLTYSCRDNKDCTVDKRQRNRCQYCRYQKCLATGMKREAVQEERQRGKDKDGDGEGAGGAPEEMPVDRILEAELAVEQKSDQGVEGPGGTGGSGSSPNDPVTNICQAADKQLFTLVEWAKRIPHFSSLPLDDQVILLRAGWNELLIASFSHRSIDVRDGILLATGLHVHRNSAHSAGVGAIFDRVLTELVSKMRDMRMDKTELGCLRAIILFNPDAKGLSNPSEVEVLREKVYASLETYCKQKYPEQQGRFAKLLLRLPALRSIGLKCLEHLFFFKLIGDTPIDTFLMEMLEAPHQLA
Sequence of Retinoid X receptor (Homo sapiens) (P48443 whole entry, looked up): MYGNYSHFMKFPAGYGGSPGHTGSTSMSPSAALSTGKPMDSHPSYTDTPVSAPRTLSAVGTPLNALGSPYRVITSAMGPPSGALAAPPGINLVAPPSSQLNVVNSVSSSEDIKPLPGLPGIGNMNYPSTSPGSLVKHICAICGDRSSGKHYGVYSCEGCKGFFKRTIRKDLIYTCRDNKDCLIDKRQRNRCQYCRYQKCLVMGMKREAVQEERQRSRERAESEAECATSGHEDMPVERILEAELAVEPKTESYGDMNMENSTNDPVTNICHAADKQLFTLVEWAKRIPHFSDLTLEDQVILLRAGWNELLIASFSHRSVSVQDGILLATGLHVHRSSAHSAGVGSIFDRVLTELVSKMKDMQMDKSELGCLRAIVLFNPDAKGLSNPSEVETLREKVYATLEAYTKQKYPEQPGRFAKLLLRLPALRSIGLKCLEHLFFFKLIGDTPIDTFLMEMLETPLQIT
The subject of the next series is THP-1. The series can be described thus: Increase in ABCA1 gene expression in THP1 cells at 10 uM relative to GW-3965. Format: functional, Homo sapiens. Put shortly:
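THP-1 cells differentiated with 40 ng/mL PMA for 1 day, then switched to RPMI with 2% lipoprotein-deficient FBS. Compound added 6 h later at 1 or 10 µM in DMSO, incubated 24 h. ABCA1 mRNA by one-step TaqMan qRT-PCR, triplicate, multiplexed with 36B4; fold induction vs DMSO, expressed relative to reference dual agonist.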

Series [5] in a line: Bioavailability in C57BL/6 mouse at 20 mg/kg, po. Format: ADME, organism-based. Conditions: in vivo. Put shortly:
as §2

Series [6] in a line: Half life in C57BL/6 mouse at 20 mg/kg, po. Further details: dose 20 mg/kg, route oral. In kind it is ADME, organism-based. Conditions: in vivo. Put shortly: as §2
The target in series [7] is T3, Oxysterols receptor LXR-beta (Homo sapiens) (UniProt P55055).
T3 sequence (whole entry): T1 sequence (P55055 whole entry)
The series can be described thus: Agonist activity at GAL-linked human LXRbeta expressed in THP1 cells assessed as stimulation of co-activator recruitment by FRET assay relative to GW-3965. In kind it is functional. Put shortly: (§4)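 Cell-free TR-FRET coactivator recruitment: 20 nM His-tagged hLXRα or hLXRβ, 300 nM biotinylated SRC-1 peptide, Eu-anti-His antibody, APC-streptavidin. 12-point curves from 20 µM; 1 h at 37 °C. Duplicate. %E = maximal coactivator recruitment relative to reference dual agonist in same experiment.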

The subject of series [8] is Liver. The series can be described thus: Effect on SREBP1c gene expression in C57BL/6 mouse liver. In kind it is functional, tissue-based. Put shortly: (§5)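 Male C57BL/6 mice, 10 weeks old, chow-fed, gavaged daily with vehicle or compound (20–200 mpk) for 3 days. Fasted overnight before the last dose; killed 3 h later. Tissue RNA analysed by TaqMan qRT-PCR.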
The target in series [9] is T2, Oxysterols receptor LXR-alpha (Homo sapiens). As to the kind of experiment: Agonist activity at GAL-linked human LXRalpha expressed in THP1 cells assessed as stimulation of co-activator recruitment by FRET assay relative to GW-3965. In kind it is functional. Put shortly:
as §4

In series [10] the test system is Liver. As to the kind of experiment: Effect on ABCA1 gene expression in C57BL/6 mouse liver. Format: functional, tissue-based. Put shortly:
as §5

Series [11] addresses T4, Vitamin D3 receptor (Homo sapiens) (UniProt P11473).
T4 sequence (whole entry): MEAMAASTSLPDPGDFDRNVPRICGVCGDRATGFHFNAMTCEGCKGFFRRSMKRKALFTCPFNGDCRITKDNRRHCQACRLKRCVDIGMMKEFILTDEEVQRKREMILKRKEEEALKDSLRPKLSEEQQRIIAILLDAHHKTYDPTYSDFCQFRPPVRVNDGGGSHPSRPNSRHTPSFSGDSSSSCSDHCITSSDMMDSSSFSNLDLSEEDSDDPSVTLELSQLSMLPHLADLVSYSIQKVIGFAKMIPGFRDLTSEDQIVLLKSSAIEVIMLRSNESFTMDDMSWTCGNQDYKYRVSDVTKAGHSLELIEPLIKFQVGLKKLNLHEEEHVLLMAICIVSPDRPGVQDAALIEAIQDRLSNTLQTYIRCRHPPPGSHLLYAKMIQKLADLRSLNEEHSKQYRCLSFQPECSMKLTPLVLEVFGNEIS
As to the kind of experiment: Activity at VDR by cell based assay. In kind it is functional.

Series [12] concerns the target T3, Oxysterols receptor LXR-beta (Homo sapiens). As to the kind of experiment: Displacement of [3H]T-0901317 from GAL-linked human LXRbeta expressed in THP1 cells at 20 uM by SPA relative to GW-3965. In kind it is cell-based. Conditions: THP-1. The gist of the method:
as §3

Series [13] can be described thus: Cmax in C57BL/6 mouse at 20 mg/kg, po. Format: ADME, organism-based. Further details: dose 20 mg/kg, route oral. Conditions: in vivo. Put shortly: as §2
The target in series [14] is T3, Oxysterols receptor LXR-beta (Homo sapiens). The series can be described thus: Activity at human LXRbeta by Gal4 transactivation assay relative to GW-3965. The gist of the method: as §1

`COc1cccc(C2SC(c3ccc(Cl)cc3)=NN2C(=O)c2c(F)cc(F)cc2F)c1OC` (racemic): in series [1], the negative logarithm of the EC50 (pEC50) was 7.01. The AUC in series [2] was 7920 ng·h/mL. Also, the figures for the Activity in the series with HepG2 and in the series on THP-1 were 33% and 59%, respectively. In addition, the Efficacy in series [3] was 52%; in [7], 99%; in series [9], 42%; in [12], 100%; in [14], 82%. Also, the result (in series [4]; in the series on Liver [8]; in the series on Liver [10]; in series [11]) was inactive. The same compound came in with a bioavailability in series [5] of 28%. Further, the half-life in series [6] was 6.7 h. In series [13], this compound displayed a maximum concentration (Cmax) of 4.9 µM.
